Screens: PubChem BioAssay, Broad Institute
This is a sample that favours compounds with a hit; in the whole collection about 3% have one here.
C2C12 statin = suppressors of statin myotoxicity in C2C12 myotubes, primary screen, cell-based, single point, plate reader; actives 0.78% (n = 330,000); AID 602340, 2012; rescue of ATP level, % at 7.49 µM; C2C12 myotubes + simvastatin, ATP luminescence, 48 h; scaled: DMSO 0, geranylgeraniol control 100;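 active = mean ATP rescue above about 67%, or every replicate alone reaching that limit, limit read from the data, passing the limit was not always enough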;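 note: myotubes were challenged with 10 µM simvastatin during compound exposure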
rRNA inh HTS = reduced GFP signal of wild-type E. coli, primary screen, bacterial rRNA inhibitor project, GFP/RFP fluorescence, OD600, single point; AID 720706, 2013; E. coli WT GFP vs humanized-ribosome RFP mutants, 24 h; stronger effect = lower value; DMSO median 0, no signal -100; GFP signal change (wild-type ribosome), % (concentration not given with the values); actives 1.6% (n = 350,000);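 active = significant combined selectivity score with lowered wild-type GFP, culture density cut under 30%, mutant RFP and density less affected; inactive = any of these conditions unmet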
S100A4 inh HTS = inhibitors of S100A4-myosin IIA peptide binding, primary screen, biochemical, fluorescence polarization, TAMRA-MyoIIA peptide; Protein S100-A4 (Homo sapiens), P26447; inhibition, % at 10.7 µM; actives 0.14% (n = 360,000);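 active = mean inhibition of at least 70% across replicates, with every replicate also reaching that level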
Target sequence (P26447 whole entry, looked up): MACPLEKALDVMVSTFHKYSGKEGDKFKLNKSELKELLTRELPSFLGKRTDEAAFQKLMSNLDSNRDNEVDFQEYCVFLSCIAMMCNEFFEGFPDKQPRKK
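assay system = human S100A4 monomer with TAMRA-labelled myosin IIA peptide | also added = labelled myosin peptide probe, 5 nM | incubation = 5 min between mix addition and reading | control set = DMSO and TFP controls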
Cneo AK release = Cryptococcus neoformans cell lysis inducers, primary screen, AK release luminescence, single concentration. C. neoformans lysis, adenylate kinase release luminescence, 4 h; normalised: neutral wells 0, clomiphene wells 100. lysis activity, % at 15 µM. actives 0.2% (n = 360,000);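 active = mean lysis activity across replicates of at least 80%, whatever share of replicates individually reach that level; inactive = mean lysis activity below 80%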
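Material: C. neoformans cells | Amount: Yeast cell density of 5 × 10^6 cells/mL | Medium: Fresh YPD growth medium | Dosing: Single dose | Times: Static 4 h at 37 °C with compound, 1 h detection | Detection: AK luminescence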
PGC1a acetyl inh = inhibitors of PGC1a acetylation signal, primary screen, cell-based, U2OS, AlphaScreen, inhibitor mode | actives 0.17% (n = 350,000) | AlphaScreen anti-acetyl-lysine; with virally co-expressed GCN5 acetyltransferase | inhibition, % at 15.6 µM | AID 651687, 2012;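 active = every replicate shows inhibition of at least 40%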
SIRT5 inh = SIRT5 desuccinylase inhibitors, primary screen, biochemical, fluorescence imaging, single point, set 5; inhibition, % at 15 µM; NAD-dependent protein deacylase sirtuin-5, mitochondrial (Homo sapiens), Q9NXA8; Purified SirT5, succinyl-peptide AMC, trypsin-coupled fluorescence; AID 652115, 2013; actives 1.1% (n = 330,000); in the data active = inhibition above about 15%
Target sequence (Q9NXA8 whole entry, looked up): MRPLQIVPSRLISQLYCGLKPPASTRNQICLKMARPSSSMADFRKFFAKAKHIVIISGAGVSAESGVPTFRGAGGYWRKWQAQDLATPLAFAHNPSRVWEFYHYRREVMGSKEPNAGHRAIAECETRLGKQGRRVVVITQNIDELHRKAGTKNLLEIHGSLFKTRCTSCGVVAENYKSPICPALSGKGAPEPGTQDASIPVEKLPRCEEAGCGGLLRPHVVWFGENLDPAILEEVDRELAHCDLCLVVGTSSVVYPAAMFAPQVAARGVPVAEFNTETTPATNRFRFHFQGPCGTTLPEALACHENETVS
Large screens that a line does not name were inactive.

C[C@@H]1CCCCO[C@@H](CN(C)S(=O)(=O)c2ccc(F)cc2)[C@H](C)CN([C@H](C)CO)C(=O)c2cc(NS(=O)(=O)c3ccc(Cl)cc3)ccc2O1	SIRT5 inh 17 (no result: C2C12 statin)
C[C@H](NC(=O)C[C@@H]1CC[C@@H]2[C@H](COC[C@H](O)CN2C(=O)Nc2cccc(F)c2)O1)c1ccccc1	none
O=C(Nc1ccccc1F)N1CCCCN2[C@H](CO)[C@H](c3ccc(-c4cccnc4)cc3)[C@@H]2C1	none (no result: C2C12 statin)
O=C(C/C=N\OCc1ccc([N+](=O)[O-])cc1)Nc1ccc(Cl)cc1	rRNA inh HTS -40.5 (no result: C2C12 statin, Cneo AK release, PGC1a acetyl inh)
COC(=O)[C@]1(C)CCC[C@@]2(C)C3CC[C@@]4(C)C[C@]3(CCC21)CC(=O)N4 (some centres undefined)	rRNA inh HTS -28 (no result: PGC1a acetyl inh, SIRT5 inh)
COc1cccc(S(=O)(=O)N(C)C[C@@H]2Oc3cc(C4=CCCC4)ccc3S(=O)(=O)N([C@H](C)CO)C[C@H]2C)c1	SIRT5 inh 23
C[C@H]1CN([C@@H](C)CO)C(=O)c2cc(NC(=O)C3CC3)ccc2O[C@@H]1CN(C)Cc1ccc(C(F)(F)F)cc1	none
Cc1ccc(S(=O)(=O)N(C)C[C@@H]2Oc3c(NC(=O)Nc4ccccc4)cccc3C(=O)N([C@@H](C)CO)C[C@@H]2C)cc1	none
C[C@@H]1CN([C@@H](C)CO)C(=O)c2cc(NC(=O)Nc3cccc4ccccc34)ccc2O[C@@H](C)CCCCO[C@@H]1CN(C)S(=O)(=O)c1ccc(F)cc1	none
CCCNC(=O)N1C[C@@H]2[C@H](c3ccccc31)[C@H](CO)N2Cc1ccc(OC)cc1	Cneo AK release 101
Cc1cccc(C(=O)NCC(=O)OCC(=O)c2cc(C)n(CC3CCCO3)c2C)c1 (centres undefined)	none (no result: C2C12 statin, Cneo AK release, PGC1a acetyl inh)
O=C(Nc1ccc(F)cc1)N1C[C@@H]2[C@H](c3ccccc31)[C@H](CO)N2C(=O)Cc1cccnc1	none
COc1ccccc1NC(=O)N1CCCCN2[C@H](CO)[C@@H](c3ccc(C#CC4CCCC4)cc3)[C@H]2C1	none
CCCNC(=O)Nc1ccc2c(c1)OC[C@H](C)N(C(=O)C1CC1)C[C@H](C)[C@@H](OC)CN(C)C2=O	S100A4 inh HTS 93 (no result: PGC1a acetyl inh)
COc1ccc(NC(=O)Nc2cccc3c2O[C@@H](CN(C)Cc2ccc(Oc4ccccc4)cc2)[C@@H](C)CN([C@@H](C)CO)C3=O)cc1	C2C12 statin inconclusive, SIRT5 inh 15.3
O=C(C[C@@H]1CC[C@H]2[C@@H](COC[C@H](O)CN2Cc2ccc(Oc3ccccc3)cc2)O1)Nc1nccs1	Cneo AK release 88
Clc1ccc(C2=NCCN2)cc1	SIRT5 inh 112 (no result: C2C12 statin, Cneo AK release, PGC1a acetyl inh)
COC1=C/C(=C/c2c(N)n3nc(CC(=O)N4CCCC4)sc3nc2=O)C=CC1=O	SIRT5 inh 30
Cc1csc2c(N3CCCCC3)ncnc12	none (no result: C2C12 statin, Cneo AK release, PGC1a acetyl inh)
O=C(CSc1ccc(-c2ccc(F)cc2)nn1)NCCc1ccccc1	none (no result: C2C12 statin, Cneo AK release)
O=C(O)c1c[nH]c2ccc(S(=O)(=O)N3CCOCC3)cc12	C2C12 statin 107 (no result: rRNA inh HTS, S100A4 inh HTS, SIRT5 inh)
COc1ccccc1NC(=S)N(Cc1cccnc1)Cc1ccco1	none
COc1ccccc1CNc1ncccn1	none
C[C@@H]1CCCCO[C@@H](CN(C)S(=O)(=O)c2ccc(Cl)cc2)[C@H](C)CN([C@@H](C)CO)C(=O)c2cc(NS(=O)(=O)c3ccccc3)ccc2O1	SIRT5 inh 21 (no result: C2C12 statin, Cneo AK release)
CN(C)CCCNC(=O)C[C@H]1CC[C@@H](NC(=O)Cc2cccnc2)[C@H](CO)O1	none
COc1cc(C(=O)N2CCc3ccccc32)ccc1OCc1c(C)noc1C	none
COC(=O)Cc1[nH]n(-c2nc3ccccc3s2)c(=O)c1C(C)=Nc1ccc(Cl)cc1	none (no result: C2C12 statin, Cneo AK release, PGC1a acetyl inh)
Clc1ccc2ccc3cccnc3c2n1	none
C=C1C(=O)[C@]23C[C@H]1CCC2[C@@]1(C)C(C[C@@H]3O)[C@](C)(C(=O)OC)CC[C@@H]1OC(C)=O (some centres undefined)	PGC1a acetyl inh 103
Cn1cnc(CCNC(=O)C[C@H]2CC[C@H]3[C@@H](COC[C@@H](O)CN3C(=O)C3CC3)O2)c1	S100A4 inh HTS 85
O=C(NC1CCCCC1)N[C@@H]1C=C[C@@H](CC(=O)N2CCOCC2)O[C@H]1CO	none
Cc1ccccc1C(=O)N1CCN(c2ccc(NC(=O)c3ccccc3[N+](=O)[O-])cc2)CC1	SIRT5 inh 19.2 (no result: C2C12 statin, Cneo AK release)
CCc1ccc(-c2cc(C)no2)cc1S(=O)(=O)Nc1cc(C)ccn1	SIRT5 inh 31.7
COc1ccccc1C(=O)N1C[C@H]2[C@@H](c3ccccc31)[C@@H](CO)N2C(=O)Cc1ccccc1	Cneo AK release 101
CN(C)S(=O)(=O)c1ccc(Cl)c(NC(=O)CSc2nnnn2-c2ccc(O)cc2)c1	rRNA inh HTS -29.4 (no result: C2C12 statin, Cneo AK release, PGC1a acetyl inh)
O=C1Nc2ccccc2N=C(c2ccccc2)C1N(Cc1ccc(F)cc1)C(=O)c1cccnc1 (centres undefined)	PGC1a acetyl inh 40.5
C=CCn1c(O)c(C=Nc2ccccc2)sc1=S	rRNA inh HTS -22.0
C[C@H]1CN([C@@H](C)CO)C(=O)Cc2cc(NC(=O)CCN3CCOCC3)ccc2O[C@@H]1CN(C)CC1CCCCC1	none (no result: SIRT5 inh)
Cc1c(C(=O)OCCOc2ccccc2)[nH]c2c1C(=O)CCC2	none (no result: rRNA inh HTS, S100A4 inh HTS, SIRT5 inh)
CN(C)CC(=O)Nc1ccc2c(c1)[C@H]1C[C@@H](CC(=O)N3CCc4ccccc4C3)O[C@H](CO)[C@H]1O2	none
Cc1onc(-c2ccncc2)c1C(=O)O	C2C12 statin 106 (no result: rRNA inh HTS, S100A4 inh HTS, SIRT5 inh)
CCOC(=O)C1=C(C)N=C2SCCC(=O)N2C1c1sccc1C (centres undefined)	none (no result: rRNA inh HTS, S100A4 inh HTS, SIRT5 inh)
O=C(Nc1ccc(NC(=O)N2CCN(c3ccccc3O)CC2)cc1)N1CCN(c2ccccc2O)CC1	rRNA inh HTS -20 (no result: PGC1a acetyl inh)
Fc1ccc(-n2cc(CNCCc3cccnc3)c(-c3ccccc3Cl)n2)cc1	rRNA inh HTS -40 (no result: C2C12 statin, Cneo AK release, PGC1a acetyl inh)
N#Cc1ccc2[nH]cc(C3c4cc(F)ccc4C=C(c4ccsc4)N3c3ccc(C#CCCO)cc3)c2c1 (centres undefined)	none (no result: C2C12 statin, Cneo AK release, PGC1a acetyl inh)
Cc1ccc(C)c(-n2nnnc2SCC(=O)c2ccc3c(c2)NC(=O)CO3)c1	none (no result: rRNA inh HTS, S100A4 inh HTS, SIRT5 inh)
COC(=O)c1sc(C(F)(F)F)c(-c2ccccc2)c1S(=O)(=O)N1CCCC1	rRNA inh HTS -26
CN(C)C(=O)c1ccc(-c2ccc([C@@H]3[C@H](CO)N4CCCCN(CC5CCOCC5)C[C@@H]34)cc2)cc1	none (no result: C2C12 statin)
c1ccc(CSc2ccc(-c3ccccn3)nn2)cc1	none
